Tests used:
Type in all cases: functional
RT-4 = assay: Cytotoxicity against human RT4 cells after 96 hrs; settings: RT-4, 96 h
Method in brief: (§1)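 Cells plated in 96-well format, left 24 h, then given compound continuously for 96 h. Growth read by staining attached viable cells with crystal violet, washing, redissolving bound dye in 70% ethanol and reading OD at 570 nm. GI50 computed from dose–response data of 5 to 7 independent experiments.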

DAN-G = assay: Cytotoxicity against human DANG cells after 96 hrs; method in brief: as §1
A-427 = assay: Cytotoxicity against human A427 cells after 96 hrs; settings: A-427, 96 h; method in brief: as §1
5637 = assay: Cytotoxicity against human 5637 cells after 96 hrs; settings: Homo sapiens, 5637, 96 h; method in brief: as §1
[1] = Cytotoxicity against human LCLC103H cells after 96 hrs; settings: LCLC-103H; method in brief: as §1
MCF7 = assay: Cytotoxicity against human MCF7 cells after 96 hrs; settings: MCF7, 96 h; method in brief: as §1

Cc1cc2c(cc1Cl)SC(N(N(C)C)S(=O)(=O)c1ccc(Cl)cc1)=NS2(=O)=O
GI50 (RT-4): > 20 µM
GI50 (DAN-G): 23.5 µM
GI50 (A-427): 15.6 µM
GI50 5637: 19.2 µM
GI50 [1]: > 20 µM
GI50 (MCF7): 12.3 µM

COC(=O)c1cc2c(cc1Cl)SC(N(N(C)C)S(=O)(=O)c1ccc(Cl)cc1)=NS2(=O)=O
GI50 (RT-4): 18.5 µM
GI50 (DAN-G): 18.7 µM
GI50 (A-427): 10.2 µM
GI50 5637: 12.6 µM
GI50 [1]: 19.6 µM
GI50 (MCF7): 8.7 µM

CCOC(=O)c1cc2c(cc1Cl)SC(N(c1ccc(OC)cc1)S(=O)(=O)c1ccc(Cl)cc1Cl)=NS2(=O)=O
GI50 (RT-4): 6.3 µM
GI50 (DAN-G): 3.1 µM
GI50 (A-427): 4.1 µM
GI50 5637: 2.3 µM
GI50 [1]: 2.8 µM
GI50 (MCF7): 2.4 µM

Cc1cc2c(cc1Cl)SC(N(c1ccccc1Cl)S(=O)(=O)c1ccc(Br)s1)=NS2(=O)=O
GI50 (RT-4): 28.6 µM
GI50 (DAN-G): 9.4 µM
GI50 (A-427): 8.2 µM
GI50 5637: 7.5 µM
GI50 [1]: 11.9 µM
GI50 (MCF7): 6.5 µM

Cc1cc2c(cc1Cl)SC(N(c1ccc(Cl)cc1)S(=O)(=O)c1ccccc1)=NS2(=O)=O
GI50 (RT-4): 22 µM
GI50 (DAN-G): 9.9 µM
GI50 (A-427): 9.2 µM
GI50 5637: 9.6 µM
GI50 [1]: 12.4 µM
GI50 (MCF7): 8.1 µM

CCOC(=O)c1cc2c(cc1Cl)SC(N(c1ccccc1)S(=O)(=O)c1ccc(Cl)cc1)=NS2(=O)=O
GI50 (RT-4): > 20 µM
GI50 (DAN-G): 14.8 µM
GI50 (A-427): 11.7 µM
GI50 5637: 14.3 µM
GI50 [1]: > 20 µM
GI50 (MCF7): 9.8 µM

O=C(Oc1cccc2cccnc12)c1cc2c(cc1Cl)SC(N(c1ccc(F)cc1)S(=O)(=O)c1ccc(Cl)cc1)=NS2(=O)=O
GI50 (RT-4): > 20 µM
GI50 (DAN-G): 9.3 µM
GI50 (A-427): 3.1 µM
GI50 5637: 6.2 µM
GI50 [1]: 4.6 µM
GI50 (MCF7): 3.2 µM

CCOC(=O)c1cc2c(cc1Cl)SC(N(c1ccc(F)cc1)S(=O)(=O)c1ccc(OC)cc1)=NS2(=O)=O
GI50 (RT-4): 19 µM
GI50 (DAN-G): 12 µM
GI50 (A-427): 8.4 µM
GI50 5637: 12.1 µM
GI50 [1]: 17.5 µM
GI50 (MCF7): 5.8 µM

COC(=O)c1cc2c(cc1Cl)SC(N(N(C)C)S(=O)(=O)c1ccc(Br)s1)=NS2(=O)=O
GI50 (RT-4): 18.5 µM
GI50 (DAN-G): 23.7 µM
GI50 (A-427): 12 µM
GI50 5637: 13.7 µM
GI50 [1]: 19.1 µM
GI50 (MCF7): 10.9 µM

CCOC(=O)c1cc2c(cc1Cl)SC(N(c1ccc(OC)cc1)S(=O)(=O)c1ccccc1)=NS2(=O)=O
GI50 (RT-4): 16.8 µM
GI50 (DAN-G): 7.6 µM
GI50 (A-427): 7 µM
GI50 5637: 6.5 µM
GI50 [1]: 9.3 µM
GI50 (MCF7): 4.9 µM

CCOC(=O)c1cc2c(cc1Cl)SC(N(c1ccc(OC)cc1)S(=O)(=O)c1ccc(Cl)cc1)=NS2(=O)=O
GI50 (RT-4): 23.1 µM
GI50 (DAN-G): 12.3 µM
GI50 (A-427): 11.2 µM
GI50 5637: 11.9 µM
GI50 [1]: 19.3 µM
GI50 (MCF7): 8.1 µM

O=C(Oc1cccc2cccnc12)c1cc2c(cc1Cl)SC(N(c1ccc(F)cc1)S(=O)(=O)c1ccc(Br)s1)=NS2(=O)=O
GI50 (RT-4): > 20 µM
GI50 (DAN-G): 8.2 µM
GI50 (A-427): 3.4 µM
GI50 5637: 5.1 µM
GI50 [1]: 5.3 µM
GI50 (MCF7): 3.2 µM
